Where two headings read alike, the source gives them in different places. Where a SMILES comes first, the peptide text is derived from it.
Experiments:
2P-ERK2 (active ERK2) [1] = molecular target: T1, 2P-ERK2 (active ERK2) (Rattus norvegicus, UniProt P63086); test: NMR; assay type: binding; conditions: estimated, slow/intermediate exchange prevented accurate determination
0P-ERK2 (inactive ERK2) [2] = molecular target: T2, 0P-ERK2 (inactive ERK2) (Rattus norvegicus, UniProt P63086); test: NMR; assay type: binding; conditions: estimated, slow/intermediate exchange prevented accurate determination
Procedure, shortened: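 Unphosphorylated ERK2 from E. coli BL21(DE3), ILV-methyl-labeled in a protonated background, ~0.26 mM in 50 mM Tris pH 7.4, 150 mM NaCl, 5 mM MgSO4, 0.1 mM EDTA, 5 mM DTT, 99% D2O, 2.5% glycerol. AMP-PNP titrated at 0, 0.1, 0.2, 0.3, 1.0, 2.1, 4.2 mM; 5 h 2D TROSY-HMQC per point, 25 °C, 800 MHz; combined methyl CSP (1H, 0.25×13C).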

0P-p38α = conditions: read-out: binding affinity of ATP; cited from earlier work
2P-p38α = conditions: cited from earlier work
[3] = system: Tyr-185 phosphorylated (pY) ERK2; conditions: formation of the ternary MBP-bound complex of pY ERK2; cited from earlier work
2P-ERK2 (active ERK2) [4] = molecular target: T1, 2P-ERK2 (active ERK2); test: NMR; assay type: binding
0P-ERK2 (inactive ERK2) [5] = molecular target: T2, 0P-ERK2 (inactive ERK2); test: NMR; assay type: binding
[6] = molecular target: Elk1F peptide DEF-site peptide (Homo sapiens) (UniProt P19419); conditions: cited from earlier work
[7] = molecular target: 0P-ERK2 mutant that was binding competent only at the DEJL-site; conditions: full-length Elk1 protein and 0P-ERK2 mutant binding competent only at the DEJL-site; cited from earlier work

## Nc1ncnc2c1ncn2[C@@H]1O[C@H](COP(=O)(O)OP(=O)(O)NP(=O)(O)O)[C@@H](O)[C@H]1O [AMP-PNP, adenosine 5′-(β,γ-imido)triphosphate]
2P-ERK2 (active ERK2) [1]
  Kd: 200 to 500 µM
0P-ERK2 (inactive ERK2) [2]
  Kd: 200 to 500 µM

## Nc1ncnc2c1ncn2[C@@H]1O[C@H](COP(=O)(O)OP(=O)(O)OP(=O)(O)O)[C@@H](O)[C@H]1O [ATP]
0P-p38α
  Kd: > 15000 µM
2P-p38α; 2P-p38α versus 0P-p38α
  increase in the binding affinity of ATP upon phosphorylation: > 30 fold
2P-p38α; read-out: binding affinity of ATP, 2P-p38α
  Kd: 430 µM
[3]
  koff, ATP: 0.5 s⁻¹

## CC(C)C[C@H](NC(=O)[C@H](CO)NC(=O)[C@@H]1CCCN1C(=O)[C@H](CO)NC(=O)[C@H](CC(C)C)NC(=O)[C@@H]1CCCN1C(=O)[C@H](CC(C)C)NC(=O)[C@H](CCC(=O)O)NC(=O)[C@H](CC(C)C)NC(=O)[C@H](CC(=O)O)NC(=O)[C@H](CCCNC(=N)N)NC(=O)[C@@H]1CCCN1C(=O)[C@H](CCCCN)NC(=O)[C@H](CCCNC(=N)N)NC(=O)CNC(=O)[C@H](CCCCN)NC(=O)[C@@H](N)CCC(N)=O)C(=O)O [Elk1D] (H-QKGRKPRDLELPLSPSL-OH)
2P-ERK2 (active ERK2) [4]
  Kd: 30 ± 3 µM
0P-ERK2 (inactive ERK2) [5]
  Kd: 10 ± 1 µM

## ERK2 (2P-ERK2) (from UniProt P63086)
[6]
  Kd: 8 µM

## full-length Elk1 protein: full-length transcription factor Elk1, a substrate of ERK2
[7]
  Kd: 5 µM

— PMC4943881 (Biochemistry, 2015)
